# High-throughput results from PubChem BioAssay.
# AHR act: activators of human aryl hydrocarbon receptor | P35869 | AHR-responsive luciferase reporter cells, luminescence | activation, % at 5 µM | actives 2.5% (n = 320,000) | AID 2796; in the data active = activation above about 47%;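 also: 0% = vehicle wells and 100% = reference agonist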
# SR-BI HDL uptake: inhibitors of mouse SR-BI mediated HDL lipid uptake. Q61009. actives 0.96% (n = 320,000). ldlA[mSR-BI] CHO cells, DiI-HDL uptake fluorescence, 3 h. inhibition, % at 12.5 µM;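 active = mean replicate inhibition of at least 70% and a set share of replicates each scoring 70 or more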;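 also: 0% = median of neutral control wells and 100% = median of positive control wells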
# HIF activator: HIF pathway transcriptional activation; activation, % at 7.5 µM (by protocol); U2OS HRE-luciferase reporter, luminescence; normalized: DMSO 0%, desferrioxamine 100%; actives 0.32% (n = 300,000);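 active = mean activation of at least 10% of the iron chelator positive control signal, with at least half of replicates also reaching 10%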
# ABCB6 inh 2: blocks the human ABCB6 transporter; K562-ABCB6 porphyrin accumulation, flow cytometry, 1 h; active compounds read low; fluorescence ratio to DMSO, % at 10 µM; actives 0.19% (n = 360,000); AID 602162;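 active = fluorescence ratio to DMSO below 75%, the collection mean minus 3 SD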;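 also: signal is porphyrin accumulated inside mitochondria; 100% equals median channel fluorescence of DMSO control wells; lower ratio means ABCB6 inhibition with less porphyrin fluorescence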
# SR-BI uptake up: SR-BI HDL lipid transfer activation; CHO ldlA[mSR-BI] cells, DiI-HDL uptake fluorescence, 3 h; 100 = double the neutral-control signal; activation, % at 12.5 µM; actives 0.096% (n = 320,000);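 active = mean replicate activation of at least 60% and every replicate at or above 60%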;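 also: 0% = median plate neutral-control signal and 100% = twice that signal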
#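 Test system: SR-BI-overexpressing, LDLR-lacking CHO cells. Measured by: DiI fluorescence, bottom read. Medium: Ham's F12 with 0.5% BSA, HEPES 25 mM, pH 7.4. Timing: 3 h uptake period with compound, 37 °C.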
# FXN GAA850 act: activators of GAA850 frataxin (FXN) promoter | HEK293 lucGAA850 FXN promoter luciferase reporter, 24 h; percent of 10 µM SAHA response | activation, % at 6 µM | actives 0.56% (n = 360,000);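 active = activation above the average of all compounds screened plus 3 SD, cutoff fixed separately per campaign, cut at about 7.5% in these data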;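 also: 0% = DMSO wells and 100% = 10 µM SAHA wells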
# * hit, by the source's call; x = no result shown. An excerpt weighted towards active compounds, which were near 3.9% of everything screened.
SMILES,AHR act,SR-BI HDL uptake,HIF activator,ABCB6 inh 2,SR-BI uptake up,FXN GAA850 act
CCC(C)(C)n1nnnc1C(c1cccs1)N1CCCCC1 (centres undefined),-1,23,0,99,-23,-1
CC(C(=O)Nc1ccc2c(c1)OCO2)N1CCN(C)CC1 (centres undefined),2,x,0,96,x,2
Cc1cc(=O)[nH]c(/N=C(\N)Nc2ccc(Oc3ccccc3)cc2)n1,20,-16,0,97,16,2
NC(=O)c1oc2ccccc2c1NC(=O)c1ccccc1,69*,28,1,99,-28,2
Cc1cccc(N2C(=O)C(O)=C(C(=O)c3cccs3)C2c2ccc(Cl)cc2)n1 (centres undefined),-2,-9,2,98,9,1
Cc1ccccc1Nc1nc(Nc2ccccc2C)nc(SC2=NCCS2)n1,5,27,0,98,-27,-7
Oc1ccc(-c2nccs2)cc1,x,-73,x,97,73*,-1
O=C(Cc1csc(-c2ccccc2)n1)Nc1ccc(C(F)(F)F)cc1,55*,-20,0,95,20,-2
N#Cc1ccc(-c2csc(NC3=NCCCCC3)n2)cc1,x,75*,1,105,-75,7
Cc1cccc(N2CCN(C(=O)C3CCN(c4ncnc5c4nc4n5CCCCC4)CC3)CC2C)c1 (centres undefined),3,71*,0,95,-71,-4
COc1ccc(OC)c(/C=N/NC(=O)c2cc3c(OC)cc(OC)cc3[nH]2)c1,56*,54,0,100,-54,1
Cc1nn(-c2ccccc2)c(N)c1C(O)(CSc1nccn1C)C(F)(F)F (centres undefined),8,4,0,96,-4,0
CC(C)C(=O)Nc1nnc(SCC(=O)NCC2CCCO2)s1 (centres undefined),-2,-10,0,88,10,1
CNC(=S)Nc1cc2oc3ccccc3c2cc1OC,x,94*,2,98,-94,2
COc1ccc(OC)c(Nc2nc(=O)c3cccnc3s2)c1,x,-5,x,100,5,2
CCc1ccc(NC(=O)CCc2c(C)nn(-c3ccc(N4CCCCC4)nn3)c2C)cc1,2,81*,3,85,-81,3
Cc1c(NC(=O)C(C)OC(=O)c2cccs2)c(=O)n(-c2ccccc2)n1C (centres undefined),-2,0,0,99,0,-1
COc1cccc(C2NC(c3cccc(OC)c3O)C(C)C(=O)C2C)c1O (centres undefined),-3,-3,0,95,3,-2
Cc1ccc(C(=O)Nc2nc3ccc(S(C)(=O)=O)cc3s2)o1,3,-95,1,96,95*,5
CCOC(=O)C1(Cc2ccccc2)CCCN(C(=O)COc2ccccc2OC)C1 (centres undefined),x,x,x,97,x,2
Cc1ccc(NCc2ccccc2O)cc1C,-3,21,1,100,-21,3
COc1ccc(CN2CCc3ccc(NC(=O)CCc4ccccc4OC)cc3C2)c(O)c1,10,72*,0,91,-72,-3
CN1C(=O)CC(C(=O)Nc2ccccc2F)SC1=Nc1ccc2c(c1)OCO2 (centres undefined),2,73*,0,97,-73,0
CCN1CCN(C(=O)NS(=O)(=O)c2ccc(C)cc2)CC1,x,-4,1,98,4,1
COC(=O)C1=CN(Cc2ccc(OC)cc2)C=C(C(=O)OC)C1c1ccsc1,0,8,0,99,-8,0
SMILES,AHR act,SR-BI HDL uptake,HIF activator,ABCB6 inh 2,SR-BI uptake up,FXN GAA850 act
Clc1ccc(C2Nc3cccc4cccc(c34)N2)cc1,60*,49,0,103,-49,1
Cc1nc(N)[nH]c(=O)c1CCCNS(=O)(=O)c1ccc([N+](=O)[O-])cc1,x,-4,x,102,4,0
O=C(Nc1c(C(=O)c2ccccc2)oc2ccccc12)c1cc(-c2ccccc2O)n[nH]1,68*,74*,0,93,-74,5
COc1cc(NC(=O)c2c(OC)cccc2OC)ccc1NC(=O)c1cc2ccccc2o1,72*,41,3,91,-41,4
COc1ccc(C(=O)NNC(=S)NC(=O)c2cccc([N+](=O)[O-])c2)cc1,2,1,0,99,-1,1
CCOC(=O)c1c(-c2ccc(-c3ccccc3)cc2)csc1NC(=O)c1cccc(N2C(=O)CCC2=O)c1,0,72*,-1,100,-72,1
COc1ccc(C(=O)NN/C(C)=C/C(=O)c2ccccc2)cc1,10,17,-11,95,-17,2
O=C(COC(=O)c1cnccn1)Nc1ccccc1-c1ccccc1,0,4,x,92,-4,1
COc1ccc(-c2c(-c3ccsc3)oc3ccc(N4CCOCC4)cc23)cc1,47*,75*,1,101,-75,-1
Cc1ccc(OCc2ccc(C(=O)NN)o2)cc1C,63*,19,1,96,-19,2
COc1ccc(C)c2sc(NC(=O)c3cccc(N4C(=O)CCC4=O)c3)nc12,17,6,0,91,-6,1
CC(C)CC(NC(=O)c1ccccc1NC(=O)c1ccccc1)C(=O)O (centres undefined),0,-16,369*,102,16,-2
O=C(Nc1ccc(C(=O)N2CCOCC2)cc1)c1cc(-c2cccnc2)nc2ccc(Br)cc12,1,81*,1,95,-81,-1
O=C(/C=C/c1cccs1)NC(=S)NNC(=O)c1ccccc1O,3,101*,1,96,-101,-5
Cc1ccc(S(=O)(=O)N2CCCC2CNC(=O)C(=O)NCc2ccccn2)cc1 (centres undefined),3,-2,0,99,2,0
Cc1nnc(SC(C)C(=O)Nc2ccc3c(c2)OCCO3)s1 (centres undefined),2,30,0,99,-30,0
CCc1nnc(N/N=C/c2ccccc2Cl)n1N,53*,-11,2,103,11,2
COC(=O)C(CC(=O)c1cccc(OC)c1)c1ccc(F)cc1 (centres undefined),-1,7,0,101,-7,0
O=C(Nc1ccccc1N1CCN(c2ccccc2)CC1)c1ccccc1F,1,75*,0,97,-75,0
CC(C)CC(=O)NC(c1cccs1)c1ccc2cccnc2c1O (centres undefined),1,6,68*,103,-6,-5
Cn1c(O)c(/C=N/Nc2ccccc2)c(=O)n(C)c1=O,58*,-2,-1,105,2,-2
CN(C)c1ccc(C(C[N+](=O)[O-])c2c(N)n(C)c(=O)n(C)c2=O)c(F)c1C#N (centres undefined),63*,16,0,96,-16,-1
Cc1cc(C)nc(SCC(=O)N/N=C\c2sccc2C)n1,63*,24,0,96,-24,-1
CN(C)S(=O)(=O)Oc1ccsc1C(=O)Nc1cccc(Cl)c1Cl,60*,56,0,95,-56,0
